Counter-ions that a name gives are not always drawn. Like-named read-outs stand apart in the source and are kept apart here.
Legend:
MBD2-MBD [1] = target: T1, MBD2-MBD (Homo sapiens, UniProt Q9UBB5); assay: TR-FRET dose-response; format: binding; settings: for dose-response for inhibition of MBD2-MBD binding to methylated DNA (in words): TR-FRET, dose range tested up to 20 µM
SP-1 = SP-1 (Homo sapiens, UniProt P08047); assay: TR-FRET counter screen with transcription factor SP-1 binding to DNA; settings: for inhibition of SP-1 binding to DNA (in words): TR-FRET counter screen, dose response
MBD2-MBD [2] = target: T1, MBD2-MBD; settings: read-out: EC50 of MBD2-MBD binding to DNA; FP assay
In short: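 His-tagged MBD2-MBD expressed in E. coli BL21 DE3 and purified by Ni-NTA and gel filtration. Protein dilution series in 10 mM Tris-HCl pH 7.4, 125 mM NaCl, 4% glycerol, 1 mM MgCl2, 0.5 mM EDTA, 0.5 mM DTT, 0.2% Tween-20. Added 10nM FAM-labelled hairpin oligo (CpG-methylated or unmethylated; annealed at 95°C, then ice). 1 h at 4°C with shaking, quadruplicate. Ex 470/em 525 nm; anisotropy plotted against protein concentration and curve-fitted.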

MBD2-MBD [3] = target: T1, MBD2-MBD; assay: TR-FRET binding curves of MBD2-MBD to methylated and unmethylated DNA; settings: read-out: EC50 of MBD2-MBD binding to DNA; TR-FRET assay
In short: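 His-tagged MBD2-MBD (25nM; E. coli-expressed, Ni-NTA and gel-filtration purified) in the FP binding buffer. FAM-labelled methylated or unmethylated hairpin oligo added as a dilution series, with 5 nM Tb-anti-His antibody. 1 h at 4°C with shaking. Ex 332 nm; emission 485 and 515 nm read after a 50 µsec delay over 400 µsec. No-protein 515/485 ratio subtracted; plotted against total DNA concentration and curve-fitted.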

MBD2-MBD [4] = target: MBD2-MBD (UniProt Q9UBB5 145-213); assay: fluorescence polarization
MBD2-MBD (UniProt Q9UBB5 145-213), sequence (Q9UBB5 145-213): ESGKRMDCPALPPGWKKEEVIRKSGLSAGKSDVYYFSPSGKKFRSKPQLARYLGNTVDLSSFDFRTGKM

SP-1, sequence (P08047 whole entry): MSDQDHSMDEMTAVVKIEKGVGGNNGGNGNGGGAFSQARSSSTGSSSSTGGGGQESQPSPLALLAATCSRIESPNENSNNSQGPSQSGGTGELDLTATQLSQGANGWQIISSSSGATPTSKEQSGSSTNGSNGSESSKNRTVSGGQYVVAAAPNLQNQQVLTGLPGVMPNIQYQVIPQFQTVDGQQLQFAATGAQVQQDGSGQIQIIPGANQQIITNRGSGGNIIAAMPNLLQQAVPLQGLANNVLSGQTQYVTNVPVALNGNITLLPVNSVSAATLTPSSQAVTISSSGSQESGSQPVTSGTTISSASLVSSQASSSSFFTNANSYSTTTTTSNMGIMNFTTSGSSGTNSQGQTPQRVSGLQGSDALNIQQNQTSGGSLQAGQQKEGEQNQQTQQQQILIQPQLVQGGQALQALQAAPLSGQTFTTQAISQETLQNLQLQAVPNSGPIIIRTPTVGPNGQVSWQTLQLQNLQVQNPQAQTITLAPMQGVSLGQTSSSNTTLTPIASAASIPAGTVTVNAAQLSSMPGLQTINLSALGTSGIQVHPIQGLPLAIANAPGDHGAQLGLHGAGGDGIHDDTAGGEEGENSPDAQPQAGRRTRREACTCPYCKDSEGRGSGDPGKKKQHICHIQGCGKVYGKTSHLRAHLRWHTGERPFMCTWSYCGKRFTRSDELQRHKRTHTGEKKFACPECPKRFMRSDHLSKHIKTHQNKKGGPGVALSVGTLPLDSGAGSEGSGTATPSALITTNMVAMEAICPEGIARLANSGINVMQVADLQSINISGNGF
T1 sequence (Q9UBB5 145-213 limits assumed): as the sequence (Q9UBB5 145-213) above

| Molecule | dose-response for inhibition of MBD2-MBD binding to methylated DNA (in words) (MBD2-MBD [1]) | inhibition of SP-1 binding to DNA (in words) (SP-1) | IC50 (MBD2-MBD [1]) [µM] | other results |
| --- | --- | --- | --- | --- |
| NC(Cc1cc(O)c(O)cc1O)C(=O)O (racemic) [6-Hydroxy-DL-DOPA] | failed to show appreciable inhibition | – | – | – |
| N[C@H](C(=O)O)[C@H]1C[C@@H]1C(=O)O [(2S,1S,2S)-2-(carboxycyclopropyl)glycine] | failed to show appreciable inhibition | – | – | – |
| O=C(O)C1=CC(=C(c2ccc(O)c(C(=O)O)c2)c2ccc(O)c(C(=O)O)c2)C=CC1=O [Aurintricarboxylic acid] | showed a sigmoidal dose-response | prevented binding of SP1 to DNA with similar potency | 0.0027 | – |
| CCN(CC)CCOCCOC(=O)C1(c2ccccc2)CCCC1 [Carbetapentane citrate] | failed to show appreciable inhibition | – | – | – |
| CN(N=O)c1cc(O)ccc1O [Dephostatin] | failed to show appreciable inhibition | – | – | – |
| CC(=O)[C@]1(O)Cc2c(O)c3c(c(O)c2[C@@H](O[C@H]2C[C@H](N)[C@H](O)[C@H](C)O2)C1)C(=O)c1ccccc1C3=O [Idarubicin] | showed a sigmoidal dose-response | prevented binding of SP1 to DNA with similar potency | 0.196 | IC50 (SP-1): 0.58 µM |
| CN(N=O)c1ccc(O)c(O)c1 [Me-3,4-dephostatin] | failed to show appreciable inhibition | – | – | – |
| O=C1c2c(O)ccc(O)c2C(=O)c2c(NCCNCCO)ccc(NCCNCCO)c21 [Mitoxantrone] | showed a sigmoidal dose-response | prevented binding of SP1 to DNA with similar potency | 0.094 | IC50 (SP-1): 0.314 µM |
| unmethylated DNA: FAM-labeled hairpin oligonucleotide 5′-ATGCTCGTAGCACTTTTGTGCTACGAGCAT-3′ (unmethylated) (DNA, backbone not given here; FAM label, hairpin) | – | – | – | EC50 (SP-1; read-out: EC50 of SP-1 binding to DNA, TR-FRET assay, binding curve): 0.022 µM; EC50 (MBD2-MBD [2]): > 1 µM; EC50 (MBD2-MBD [3]): > 1 µM |
| ATGCTCGTAGCACTTTTGTGCTACGAGCAT (structured_DNA, 5-methyl-C at C6 and C24 (printed Cme)) [methylated hairpin FAM] | – | – | – | apparent K (half saturation) (MBD2-MBD [4]): 42.7 nM |
